From ChEMBL document CHEMBL4725239, “Design, synthesis and SAR study of bridged tricyclic pyrimidinone carboxamides as HIV-1 integrase inhibitors” (Bioorg Med Chem, 2020)

Columns and labels:
[1] = test system: Human immunodeficiency virus 1; assay: Antiviral activity against HIV1 harboring G140S/Q148H double mutant in presence of 10% FBS; type: functional, organism-based
How it was run: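 HIV-1 carrying G140S/Q148H double-mutant integrase; antiviral EC50 determined with 10% FBS in the medium.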

[2] = test system: Human immunodeficiency virus 1; assay: Antiviral activity against HIV1 harboring Q148R mutant; type: functional, organism-based
[3] = test system: Human immunodeficiency virus 1; assay: Antiviral activity against wild type HIV1 in presence of 10% FBS; type: functional, organism-based
[4] = Clearance in Sprague-Dawley rat at 0.5 mg/kg, iv measured up to 4 hrs; type: ADME, organism-based; conditions: in vivo
How it was run: (§1)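 Male Sprague-Dawley rats dosed IV with compound as a PEG-400/ethanol (90:10) solution. Plasma exposure was followed for 4 h, and Cmax, t1/2, clearance and Vss were derived from that profile.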

[5] = Volume of distribution at steady state in Sprague-Dawley rat at 0.5 mg/kg, iv measured up to 4 hrs; type: ADME, organism-based; conditions: in vivo, read-out: Vdss; how it was run: as §1
[6] = Half life in Sprague-Dawley rat at 0.5 mg/kg, iv measured up to 4 hrs; type: ADME, organism-based; conditions: in vivo; how it was run: as §1
[7] = Binding affinity to wild type HIV1 integrase; parameters: species or system Human immunodeficiency virus 1
[8] = Cmax in Sprague-Dawley rat at 0.5 mg/kg, iv measured up to 4 hrs; type: ADME, organism-based; parameters: route intravenous, dose 0.5 mg/kg, time <=4; conditions: in vivo; how it was run: as §1
Integrase = Integrase (Human immunodeficiency virus 1, UniProt T1QYY3, G140S/Q148H); assay: Binding affinity to […] HIV1 integrase G140S/Q148H mutant
[9] = Volume of distribution at steady state in cynomolgus monkey at 1 mg/kg, iv; type: ADME, organism-based, Macaca fascicularis; conditions: in vivo, read-out: Vdss
How it was run: (§2)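 Cynomolgus monkeys dosed IV or PO with compound formulated as a PEG-400/ethanol (90:10) solution. Oral bioavailability was taken from the PO versus IV exposure.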

[10] = Clearance in Sprague-Dawley rat at 1 mg/kg, iv measured up to 4 hrs; type: ADME, organism-based; conditions: in vivo; how it was run: as §1
[11] = Clearance in Beagle dog at 1 mg/kg, iv; type: ADME, organism-based, Canis lupus familiaris; conditions: in vivo
[12] = AUC in Sprague-Dawley rat at 5 mg/kg, po; type: ADME, organism-based; parameters: dose 5 mg/kg; conditions: in vivo
[13] = Half life in Beagle dog at 1 mg/kg, iv; type: ADME, organism-based, Canis lupus familiaris; conditions: in vivo
[14] = Half life in Sprague-Dawley rat at 1 mg/kg, iv measured up to 4 hrs; type: ADME, organism-based; conditions: in vivo; how it was run: as §1
[15] = Oral bioavailability in Sprague-Dawley rat at 5 mg/kg; type: ADME, organism-based; conditions: in vivo
[16] = AUC in cynomolgus monkey at 5 mg/kg, po; type: ADME, organism-based, Macaca fascicularis; parameters: dose 5 mg/kg; conditions: in vivo; how it was run: as §2
[17] = Volume of distribution at steady state in Sprague-Dawley rat at 1 mg/kg, iv measured up to 4 hrs; type: ADME, organism-based; conditions: in vivo, read-out: Vdss; how it was run: as §1
[18] = Volume of distribution at steady state in Beagle dog at 1 mg/kg, iv; type: ADME, organism-based, Canis lupus familiaris; conditions: in vivo, read-out: Vdss
[19] = Oral bioavailability in cynomolgus monkey at 5 mg/kg; type: ADME, organism-based, Macaca fascicularis; conditions: in vivo; how it was run: as §2
[20] = Ratio of EC50 for Antiviral activity against HIV1 harboring G140S/Q148H double mutant in presence of 10% FBS to EC50 for antiviral activity against HIV1 harboring G140S/Q148H double mutant in presence of HSA; type: functional, Human immunodeficiency virus 1
[21] = test system: Human immunodeficiency virus 1; assay: Antiviral activity against HIV1 harboring G140S/Q148H double mutant in presence of HSA; type: functional, organism-based
[22] = Oral bioavailability in Beagle dog at 5 mg/kg; type: ADME, organism-based, Canis lupus familiaris; conditions: in vivo
[23] = Clearance in cynomolgus monkey at 1 mg/kg, iv; type: ADME, organism-based, Macaca fascicularis; conditions: in vivo; how it was run: as §2
[24] = AUC in Beagle dog at 5 mg/kg, po; type: ADME, organism-based, Canis lupus familiaris; parameters: dose 5 mg/kg; conditions: in vivo
[25] = Half life in cynomolgus monkey at 1 mg/kg, iv; type: ADME, organism-based, Macaca fascicularis; conditions: in vivo; how it was run: as §2
[26] = Cmax in Sprague-Dawley rat at 1 mg/kg, iv measured up to 4 hrs; type: ADME, organism-based; parameters: route intravenous, dose 1 mg/kg, time <=4; conditions: in vivo; how it was run: as §1

Compound | EC50 [1] [nM] | EC50 [3] [nM] | also measured
CN(C)C(=O)C(=O)NC12CCC(Cn3c1nc(C(=O)NCc1ccc(F)cc1)c(O)c3=O)C2 (stereo not drawn) | 39 | 2 | EC50 [2]: 26 nM
CC(C)C(=O)C(=O)NC12CCC(CC1)Cn1c2nc(C(=O)NCc2ccc(F)cc2)c(O)c1=O | 94 | 2 | 
CN(C)C(=O)C(=O)NC12CCC(CC1)Cn1c2nc(C(=O)NCc2ccc(F)c(Cl)c2)c(O)c1=O | 6 | 0.8 | 
CN(C)C(=O)C(=O)NC12CCC(CC1)Cn1c2nc(C(=O)NCc2ccc(F)cc2S(C)(=O)=O)c(O)c1=O | > 8000 | 11 | 
CN(C)CC(=O)NC12CCC(CC1)Cn1c2nc(C(=O)NCc2ccc(F)cc2)c(O)c1=O | > 8000 | 20 | 
CN(C)C(=O)C(=O)NC12CCC(CC1)Cn1c2nc(C(=O)NCc2ccc(F)cc2F)c(O)c1=O | 37 | 0.7 | 
CN(C)C(=O)C(=O)NC12CCC(CC1)Cn1c2nc(C(=O)NCc2ccc(F)c(F)c2)c(O)c1=O | 17 | 0.7 | 
CN(C)C(=O)CNC12CCC(CC1)Cn1c2nc(C(=O)NCc2ccc(F)cc2)c(O)c1=O | > 8000 | 7 | 
CN(C)C(=O)NC12CCC(CC1)Cn1c2nc(C(=O)NCc2ccc(F)cc2)c(O)c1=O | 361 | 14 | 
CN(C)C(=O)C(=O)NC12CCC(CC1)n1c2nc(C(=O)NCc2ccc(F)cc2)c(O)c1=O | > 8000 | 8 | 
CN(C)C(=O)C(=O)NC12CCC(CC1)Cn1c2nc(C(=O)NCc2ccc(F)cc2)c(O)c1=O | 10 | 1 | clearance [4]: 30.5 mL/min/kg; Vd [5]: 0.63 L/kg; half-life [6]: 0.45 h; Ki [7]: 2 nM; Cmax [8]: 1.93 µM; Ki (Integrase): 17 nM
CN(C)C(=O)C(=O)NC12CCC(CC1)Cn1c2nc(C(=O)NCc2ccc(F)cc2C(F)(F)F)c(O)c1=O | > 8000 | 8 | 
CN(C)C(=O)C(=O)NC12CCC(CC1)Cn1c2nc(C(=O)NCc2ccc(F)c(C(F)(F)F)c2)c(O)c1=O | 32 | 1.4 | 
CNC(=O)c1cc(F)ccc1CNC(=O)c1nc2n(c(=O)c1O)CC1CCC2(NC(=O)C(=O)N(C)C)CC1 | > 8000 | 60 | 
Cc1cc(F)ccc1CNC(=O)c1nc2n(c(=O)c1O)CC1CCC2(NC(=O)C(=O)N(C)C)CC1 | 558 | 1.3 | 
Cc1cc(CNC(=O)c2nc3n(c(=O)c2O)CC2CCC3(NC(=O)C(=O)N(C)C)CC2)ccc1F | 3 | 0.7 | Vd [9]: 0.26 L/kg; clearance [10]: 12.6 mL/min/kg; clearance [11]: 7 mL/min/kg; AUC [12]: 14.7 µM·h; half-life [13]: 1.6 h; half-life [14]: 12.3 h; Ki [7]: 2 nM; bioavailability [15]: 103%; AUC [16]: 2.89 µM·h; Vd [17]: 1.2 L/kg; Vd [18]: 0.3 L/kg; bioavailability [19]: 23%; Ratio EC50 [20]: 7; EC50 [21]: 21 nM; bioavailability [22]: 83%; clearance [23]: 13.5 mL/min/kg; AUC [24]: 20.8 µM·h; Ki (Integrase): 8 nM; half-life [25]: 1.6 h; Cmax [26]: 5.3 µM
CCOC(=O)C(=O)NC12CCC(CC1)Cn1c2nc(C(=O)NCc2ccc(F)cc2)c(O)c1=O | > 8000 | 21 | 
CN(C)C(=O)C(=O)NC12CCC(CC1)Cn1c2nc(C(=O)NCc2ccc(F)cc2Cl)c(O)c1=O | 1320 | 1.3 | 
